The values that follow come from PubChem BioAssay.

Assay [1] concerns the target Solute carrier family 12 member 5 (Homo sapiens) (UniProt Q9H2X9). Nature of the assay: retest of KCC2 transport modulators without sodium – cell-based, HEK293 KCC2, thallium flux, secondary assay, confirmation (AID 1713;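 active means thallium flux slope above the same plate's solvent-only control mean plus 3 SD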). The settings on record: FluoZin2 fluorescence, at 10 µM, hits give high values. The method in brief:
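Test system: KCC2-expressing HEK cells. Medium: Sodium-free N-methylglucamine chloride buffer. Schedule: dye loading 48 min. Technique: kinetic thallium-flux fluorescence imaging.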

The next assay is described as follows: PubChem AID 1714.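 Further: raw slope of fluorescence over initial fluorescence between 10 and 20 s after thallium.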 The settings on record: HEK293-KCC2 + bumetanide/ouabain, thallium flux FluoZin2; at 10 µM; hits give high values. The essentials:
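Test system – KCC2-expressing HEK cells · Medium – HBSS-HEPES with ouabain and bumetanide · Reagent – thallium stimulus · Dosing – 10 µM single dose · Times – 48 min dye loading · Technique – kinetic FluoZin2 fluorescence, ex 480/em 540 nm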

Assay [2] has as its target Solute carrier family 12 member 5 (Homo sapiens) (UniProt Q9H2X9). Nature of the assay: retest of KCC2 transport modulation, ouabain-free – cell-based, HEK293 KCC2, thallium flux, FluoZin2, secondary assay 2, confirmation (AID 1715).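 Further: raw slope with 0.1% DMSO as baseline and bumetanide as block control.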 The following applies: HEK293-KCC2, thallium flux FluoZin2 fluorescence; at 10 µM; actives lie on both sides; F/F0 rise rate, 10–20 s post-thallium.

Assay [3] is described as follows: compound effects on native HEK Tl+ uptake – HEK cells, counterscreen 1, counter-screen for KCC2 modulator project, confirmation (AID 1716;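 active means thallium flux rate significantly above the same plate's solvent-only control wells, beyond their mean plus 3 SD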). The following applies: HEK293 parental cells, thallium flux FluoZin2, ouabain; at 10 µM; baseline-ratio fluorescence slope, 10–20 s after thallium.
The target in assay [4] is Solute carrier family 12 member 5 (Homo sapiens) (UniProt Q9H2X9). Nature of the assay: modulation of KCC2 thallium flux in HEK cells – cell-based, ouabain, retest, confirmation (AID 1717;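 active means thallium flux slope beyond 3 SD from same-plate DMSO control mean in most replicates, usually higher, sometimes lower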;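 further: slope of initial-normalized fluorescence between seconds 10 and 20 after thallium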). The following applies: HEK293-KCC2, thallium flux FluoZin2 fluorescence, at 10 µM, bidirectional: low = inhibitor, high = activator.
Sequence of Solute carrier family 12 member 5 (Homo sapiens) (Q9H2X9 whole entry, looked up): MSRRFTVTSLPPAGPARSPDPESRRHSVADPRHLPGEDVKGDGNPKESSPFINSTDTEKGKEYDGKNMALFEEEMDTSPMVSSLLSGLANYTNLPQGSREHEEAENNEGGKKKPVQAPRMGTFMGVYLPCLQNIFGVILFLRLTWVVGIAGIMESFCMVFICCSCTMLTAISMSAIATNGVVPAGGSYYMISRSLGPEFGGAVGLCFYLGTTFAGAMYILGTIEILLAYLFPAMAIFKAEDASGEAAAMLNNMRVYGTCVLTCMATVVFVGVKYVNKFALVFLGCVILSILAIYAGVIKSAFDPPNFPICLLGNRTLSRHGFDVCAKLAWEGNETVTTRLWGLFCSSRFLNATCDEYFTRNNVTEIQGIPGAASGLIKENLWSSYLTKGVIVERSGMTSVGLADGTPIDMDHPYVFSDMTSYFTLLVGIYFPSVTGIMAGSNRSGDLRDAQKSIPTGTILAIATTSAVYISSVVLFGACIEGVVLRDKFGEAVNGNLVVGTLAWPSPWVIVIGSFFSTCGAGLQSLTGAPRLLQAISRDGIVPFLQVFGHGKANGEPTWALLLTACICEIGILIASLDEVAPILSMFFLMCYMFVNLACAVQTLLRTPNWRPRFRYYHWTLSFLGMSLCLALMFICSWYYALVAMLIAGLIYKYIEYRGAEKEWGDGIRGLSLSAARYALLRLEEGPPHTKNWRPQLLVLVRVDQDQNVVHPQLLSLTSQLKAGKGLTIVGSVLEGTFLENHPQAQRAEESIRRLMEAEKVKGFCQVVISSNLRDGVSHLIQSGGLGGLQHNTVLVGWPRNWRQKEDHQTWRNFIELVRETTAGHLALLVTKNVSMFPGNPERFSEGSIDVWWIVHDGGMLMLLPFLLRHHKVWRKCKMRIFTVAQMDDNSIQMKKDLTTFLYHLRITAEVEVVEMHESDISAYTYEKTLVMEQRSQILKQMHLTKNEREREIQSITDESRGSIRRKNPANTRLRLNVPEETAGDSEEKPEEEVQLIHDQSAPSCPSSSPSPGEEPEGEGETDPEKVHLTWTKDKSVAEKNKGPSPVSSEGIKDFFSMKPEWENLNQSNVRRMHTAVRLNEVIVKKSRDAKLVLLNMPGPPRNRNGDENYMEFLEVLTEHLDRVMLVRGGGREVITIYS
The nature of assay [5]: native HEK Tl+ uptake effects, second counter-screen – HEK cells, counterscreen 2, counter-screen for KCC2 modulator project, confirmation (AID 1718;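 active means thallium flux slope above the same plate's solvent-control mean plus 3 SD in both duplicate wells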;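 further: run without ouabain in cells lacking the KCC2 cotransporter; slope of fluorescence scaled to its starting value between 10 and 20 s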). The settings on record: HEK293 parental, thallium flux FluoZin-2 fluorescence slope; at 10 µM. The method in brief: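 Read-out: thallium influx rate; assay system: parental HEK cells; replication: slope calculated separately for each replicate well; signal: FluoZin2-AM fluorescence (0.5 µM), ex 480 nm, em 540 nm, kinetic 1 Hz; benchmarks: bumetanide 2 mM; schedule: overnight cell culture at 37 °C, 48 min dye loading, compound before thallium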

Some of the results follow. Records with an inconclusive call do not appear. Unmarked numbers belong to inactive results. Active and inactive are the calls of the source.

Consider `C=CCNC(=S)NNC(=O)COc1c(Cl)cc(Cl)cc1Cl`, for which, in assay [1], the normalised thallium flux (F/F0 slope) is 0.0146 (active). In addition, the normalized thallium flux in “PubChem AID 1714” is 0.0275 (active); in assay [2], 0.0376. Also, in assay [3], the thallium flux rate (normalised fluorescence) is 0.0266 (active). The raw Tl+ flux slope (below DMSO = inhibition, above = activation) in assay [4] is 0.03 (active).
For the compound `CCn1c(=S)[nH]c2sc3c(c2c1=O)CCCCC3`, the normalised thallium flux (F/F0 slope) in assay [1] is 0.0279 (active). Also, the normalized thallium flux in the assay “PubChem AID 1714” was 0.092 (active); in assay [2], 0.0959 (active). The thallium flux rate (normalised fluorescence) in assay [3] was 0.0964 (active). Also, the raw Tl+ flux slope (below DMSO = inhibition, above = activation) in assay [4] was 0.0856 (active). In addition, the thallium flux slope in assay [5] is 0.1 (active).
`Cc1ccccc1N/N=C/c1ccc(N2CCOCC2)cc1`: the normalised thallium flux (F/F0 slope) in assay [1] was 0.0119 (active). Moreover, the normalized thallium flux in “PubChem AID 1714” is 0.00874 (active); in assay [2] it was 0.0362. Besides, in assay [3], the thallium flux rate (normalised fluorescence) was 0.00826. Besides, the raw Tl+ flux slope (below DMSO = inhibition, above = activation) in assay [4] was 0.0234.
For `Cc1ccc(/C=N/NC(=S)Nc2cccc(S(=O)(=O)N(C)C)c2)o1`, in assay [1], the normalised thallium flux (F/F0 slope) is 0.00805. Moreover, the normalized thallium flux in the assay “PubChem AID 1714” is 0.0101 (active); in assay [2] it was 0.028. Further, the thallium flux rate (normalised fluorescence) in assay [3] is 0.0106 (active).
As to `Cc1ccc(/C=N/NC(=S)NC2CCCCC2)o1`, the normalised thallium flux (F/F0 slope) in assay [1] was 0.0109. For the same compound, the normalized thallium flux in the assay “PubChem AID 1714” is 0.0268 (active); in assay [2] it was 0.0327. Moreover, in assay [3], the thallium flux rate (normalised fluorescence) was 0.0111 (active). In addition, the raw Tl+ flux slope (below DMSO = inhibition, above = activation) in assay [4] is 0.0502 (active).
Regarding `Cc1ccc(Nc2nnc(SCC(=O)c3cc4ccccc4o3)s2)cc1C`, the normalised thallium flux (F/F0 slope) in assay [1] is 0.00887. For the same compound, the normalized thallium flux in “PubChem AID 1714” was 0.00668; in assay [2] it was 0.0195 (active). The thallium flux rate (normalised fluorescence) in assay [3] is 0.00694. Also, the raw Tl+ flux slope (below DMSO = inhibition, above = activation) in assay [4] is 0.00819 (active). Moreover, in assay [5], the thallium flux slope was 0.00899.
Turning to `Cc1ccc(C)c(NC(=S)NNC(=O)c2csc(C)c2)c1`, in assay [1], the normalised thallium flux (F/F0 slope) is 0.0109. Moreover, the normalized thallium flux in the assay “PubChem AID 1714” is 0.013 (active); in assay [2] it was 0.034. Besides, in assay [3], the thallium flux rate (normalised fluorescence) was 0.0173 (active). Moreover, in assay [4], the raw Tl+ flux slope (below DMSO = inhibition, above = activation) was 0.0256 (active). In addition, the thallium flux slope in assay [5] was 0.012.
As to `COc1ccc(NC(=O)c2ccccc2[N+](=O)[O-])cc1OC`, the normalised thallium flux (F/F0 slope) in assay [1] is 0.00704. The normalized thallium flux is 0.00505 in the assay “PubChem AID 1714” and 0.0299 in assay [2]. Also, the thallium flux rate (normalised fluorescence) in assay [3] is 0.00749. In addition, the raw Tl+ flux slope (below DMSO = inhibition, above = activation) in assay [4] was 0.0198. In assay [5], the thallium flux slope was 0.0109.
Regarding `Cc1nc(SCC(=O)N2CCc3ccccc3C2)c2c(C)c(C)sc2n1`, the normalised thallium flux (F/F0 slope) in assay [1] was 0.0151. For the same compound, the normalized thallium flux is 0.00522 in “PubChem AID 1714” and 0.0244 (active) in assay [2]. For the same compound, in assay [3], the thallium flux rate (normalised fluorescence) was 0.00764. Further, the raw Tl+ flux slope (below DMSO = inhibition, above = activation) in assay [4] is 0.0144. The thallium flux slope in assay [5] was 0.0108.
On to `CCn1c(SCc2ccccc2)nc2c(c1=O)SCC2`, for which the normalised thallium flux (F/F0 slope) in assay [1] was 0.00954. Besides, the figures for the normalized thallium flux (in “PubChem AID 1714”; in assay [2]) were 0.00493 and 0.0352, respectively. For the same compound, the thallium flux rate (normalised fluorescence) in assay [3] was 0.00537 (active). In assay [4], the raw Tl+ flux slope (below DMSO = inhibition, above = activation) was 0.0198. For the same compound, the thallium flux slope in assay [5] was 0.00988.
In the case of `NC(=O)NC(=O)CSc1nc2cc([N+](=O)[O-])ccc2n1-c1cccc(C(F)(F)F)c1`, the normalised thallium flux (F/F0 slope) in assay [1] is 0.00549. The values for the normalized thallium flux (in “PubChem AID 1714”; in assay [2]) were 0.0122 (active) and 0.0326, respectively. In assay [3], the thallium flux rate (normalised fluorescence) was 0.0113 (active).
For `O=c1[nH]c2ccccc2s1`, the normalised thallium flux (F/F0 slope) in assay [1] is 0.00622. The results for the normalized thallium flux (in “PubChem AID 1714”; in assay [2]) were 0.00492 and 0.0299, respectively. In addition, in assay [3], the thallium flux rate (normalised fluorescence) is 0.00725. Moreover, the raw Tl+ flux slope (below DMSO = inhibition, above = activation) in assay [4] is 0.0175. Further, the thallium flux slope in assay [5] is 0.00982.
In the case of `S=c1nccc(-c2cc(Cl)sc2Cl)[nH]1`, the normalised thallium flux (F/F0 slope) in assay [1] is 0.00959. Further, the normalized thallium flux was 0.0101 (active) in the assay “PubChem AID 1714” and 0.0372 in assay [2]. For the same compound, the thallium flux rate (normalised fluorescence) in assay [3] is 0.0107 (active).
With `Cc1ccc(OCC(=O)NNC(=S)NCc2ccccc2)cc1`, in assay [1], the normalised thallium flux (F/F0 slope) was 0.00584. Moreover, the normalized thallium flux in “PubChem AID 1714” is 0.0196 (active); in assay [2] it was 0.0307. Besides, the thallium flux rate (normalised fluorescence) in assay [3] is 0.0156 (active). In addition, the raw Tl+ flux slope (below DMSO = inhibition, above = activation) in assay [4] was 0.0206. In assay [5], the thallium flux slope is 0.0162 (active).
In the case of `COc1ccc(NC(=O)N2CCC(Cc3ccccc3)CC2)cc1`, the normalised thallium flux (F/F0 slope) in assay [1] is 0.00655. In addition, the figures for the normalized thallium flux (in “PubChem AID 1714”; in assay [2]) were 0.00529 and 0.0303, respectively. The thallium flux rate (normalised fluorescence) in assay [3] is 0.00728. In addition, the raw Tl+ flux slope (below DMSO = inhibition, above = activation) in assay [4] was 0.0137 (active).
For `COc1ccc(C(=O)NC2(C(F)(F)F)NC(=O)N(CCCc3ccccc3)C2=O)c(OC)c1OC` (stereo not drawn), the normalised thallium flux (F/F0 slope) in assay [1] is 0.00692. Moreover, the normalized thallium flux is 0.00586 in the assay “PubChem AID 1714” and 0.0307 in assay [2]. In addition, in assay [3], the thallium flux rate (normalised fluorescence) is 0.00683. Besides, the raw Tl+ flux slope (below DMSO = inhibition, above = activation) in assay [4] was 0.0134 (active). For the same compound, the thallium flux slope in assay [5] is 0.0109.
Consider `COc1ccc2[nH]c(=S)cc(C)c2c1`, for which the normalised thallium flux (F/F0 slope) in assay [1] is 0.00897. The normalized thallium flux in “PubChem AID 1714” was 0.0111 (active); in assay [2], 0.0317. Also, the thallium flux rate (normalised fluorescence) in assay [3] was 0.0146 (active). In assay [4], the raw Tl+ flux slope (below DMSO = inhibition, above = activation) was 0.0267. Further, the thallium flux slope in assay [5] was 0.0122 (active).
Consider `Cc1c(NC(=O)CSc2cccc3cccnc23)c(=O)n(-c2ccccc2)n1C`, for which, in assay [1], the normalised thallium flux (F/F0 slope) is 0.0141 (active). Further, the results for the normalized thallium flux (in “PubChem AID 1714”; in assay [2]) were 0.0374 (active) and 0.0314, respectively. Moreover, in assay [3], the thallium flux rate (normalised fluorescence) was 0.0256 (active). The raw Tl+ flux slope (below DMSO = inhibition, above = activation) in assay [4] is 0.0324 (active).
Regarding `O=[N+]([O-])c1c(NCCO)cc(Sc2nc3ccccc3s2)c2nonc12`, the normalised thallium flux (F/F0 slope) in assay [1] was 0.0147 (active). The values for the normalized thallium flux (in “PubChem AID 1714”; in assay [2]) were 0.0297 (active) and 0.0332, respectively. Also, the thallium flux rate (normalised fluorescence) in assay [3] is 0.0134 (active). Moreover, in assay [4], the raw Tl+ flux slope (below DMSO = inhibition, above = activation) was 0.0556 (active). Further, the thallium flux slope in assay [5] is 0.0128 (active).
